Source: PMC6684259 (Current biology : CB, 2019)

Tests used:
Eg5 (kinesin-5) [1] = biological target: T1, Eg5 (kinesin-5) (Xenopus laevis, UniProt P28025); assay: microtubule shrinkage assay with purified Eg5M in AMPPNP; assay type: biochemical
T1 sequence (P28025 1-368): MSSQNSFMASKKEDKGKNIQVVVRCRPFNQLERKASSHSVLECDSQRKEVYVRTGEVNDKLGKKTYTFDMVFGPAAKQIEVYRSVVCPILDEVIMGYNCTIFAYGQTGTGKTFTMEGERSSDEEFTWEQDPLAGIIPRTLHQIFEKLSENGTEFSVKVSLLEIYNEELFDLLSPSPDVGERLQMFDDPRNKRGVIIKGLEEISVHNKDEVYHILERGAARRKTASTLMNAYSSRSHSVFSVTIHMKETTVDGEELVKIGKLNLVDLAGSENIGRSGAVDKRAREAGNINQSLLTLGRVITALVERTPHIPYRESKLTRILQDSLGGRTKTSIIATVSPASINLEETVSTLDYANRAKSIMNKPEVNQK

Eg5 (kinesin-5) [2] = biological target: T1, Eg5 (kinesin-5); assay: microtubule shrinkage assay with purified Eg5M plus inhibitor; assay type: biochemical
Outline: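 Shrinkage run in BRB80 with oxygen scavenger and 0.2 mg/mL casein. Microtubules are grown from Cy5/biotin GMPCPP seeds with TMR-labeled bovine brain tubulin, 5 mM Mg-ATP and 2 mM Mg-GTP, ±His-purified motor (E. coli-expressed), for 20 min at 37°C. Catastrophe is triggered by flowing in 22°C tubulin-free buffer holding the same motor concentration. Shrinkage velocities come from tracked ends imaged on stage.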

Structure (SMILES)	microtubule shrinkage assay with purified Eg5M in AMPPNP (TIRF) (Eg5 (kinesin-5) [1]) [nm/s]	microtubule shrinkage assay with purified Eg5M plus inhibitor (TIRF) (Eg5 (kinesin-5) [2]) [nm/s]
Nc1ncnc2c1ncn2[C@@H]1O[C@H](CO[P@](=O)(O)O[P@](=O)(O)NP(=O)(O)O)[C@@H](O)[C@H]1O [AMPPNP]	0.5	
CC(C)(C)c1ccc2cc(C#N)c(C#N)cc2c1 [BRD9876]		0.2
